A short description of series [1]: Protein binding in rat by equilibrium dialysis. It counts as ADME, organism-based. The conditions noted are these: read-out: PB (converted). The procedure, abridged: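 Protein binding (%) determined by equilibrium dialysis.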
For orientation: In equilibrium dialysis free small molecules cross a membrane that holds back macromolecules.

Series [2] is described as follows: Apparent permeability from apical to basolateral side of human Caco-2 cells after 120 mins. For orientation: Caco-2 cells form a polarised layer with tight junctions and transporters.
Series [3] has as its target T1, Histamine H1 receptor (Homo sapiens, UniProt P35367). Description: Displacement of [3H]pyrilamine from human recombinant histamine H1 receptor expressed in CHOK1 cells by scintillation counting. It counts as cell-based, CHO-K1. In general terms: Loss of bound radioactivity is the signal in a displacement assay; it reports binding, not function.
Series [4] has as its system Mus musculus. As to the kind of experiment: Antiinflammatory activity in BALB/c mouse model assessed as inhibition of ovalbumin-induced ear swelling at 10 mg/kg, po administered 60 mins before ovalbumin challenge measured 24 hrs after elicitation by late type reaction assay. It counts as functional. The procedure, abridged: (§1)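 Female BALB/c mice, 8 weeks old, sensitized by i.p. OVA with alum; two weeks later compound suspended in 0.5% MC given orally 60 min before OVA injection into the ear.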

For series [5], the species on record is Mus musculus. As to the kind of experiment: animal or person. Format: functional. The conditions noted are these: ddY, route oral.
Series [6] can be described thus: Oral bioavailability in rat. It counts as ADME, organism-based. The conditions noted are these: in vivo.
Series [7] deals with Mus musculus. Description: Antiinflammatory activity in BALB/c mouse model assessed as inhibition of ovalbumin-induced ear swelling at 10 mg/kg, po administered 60 mins before ovalbumin challenge measured 1 hr after elicitation by immediate type reaction assay. It counts as functional. The procedure, abridged: as §1
Series [8] concerns the target T1, Histamine H1 receptor. Description: Inhibition of histamine H1 receptor.
For series [9], the system named is Mus musculus. Description: Antiinflammatory activity in po dosed BALB/c mouse model assessed as inhibition of ovalbumin-induced ear swelling administered 60 mins before ovalbumin challenge measured 24 hrs after elicitation by late type reaction assay. Format: functional, organism-based. The procedure, abridged: as §1
Series [10] concerns Mus musculus. As to the kind of experiment: Antiinflammatory activity in po dosed BALB/c mouse model assessed as inhibition of ovalbumin-induced ear swelling administered 60 mins before ovalbumin challenge measured 1 hr after elicitation by immediate type reaction assay. Format: functional, organism-based. The procedure, abridged:
as §1

Series [11] deals with Mus musculus. As to the kind of experiment: In vivo antihistaminic activity at histamine H1 receptor in ddY mouse assessed as inhibition of histamine-induced skin vascular permeability at 10 mg/kg, po administered 1 hr before histamine challenge measured after 30 mins by Evan's blue staining. It counts as functional.
The subject of series [12] is Mus musculus. Description: Antiinflammatory activity in BALB/c mouse model assessed as inhibition of ovalbumin-induced ear swelling at 30 mg/kg, po administered 60 mins before ovalbumin challenge measured 24 hrs after elicitation by late type reaction assay. Format: functional. The procedure, abridged:
as §1

In series [13] the test system is Mus musculus. Description: Antiinflammatory activity in BALB/c mouse model assessed as inhibition of ovalbumin-induced ear swelling at 30 mg/kg, po administered 60 mins before ovalbumin challenge measured 1 hr after elicitation by immediate type reaction assay. It counts as functional. The procedure, abridged:
as §1

These results are taken from ChEMBL document CHEMBL1152910, “Synthesis and structure-activity relationships of phenothiazine carboxylic acids having pyrimidine-dione as novel histamine H(1) antagonists” (Bioorg Med Chem Lett, 2009).

T1 sequence (P35367 whole entry): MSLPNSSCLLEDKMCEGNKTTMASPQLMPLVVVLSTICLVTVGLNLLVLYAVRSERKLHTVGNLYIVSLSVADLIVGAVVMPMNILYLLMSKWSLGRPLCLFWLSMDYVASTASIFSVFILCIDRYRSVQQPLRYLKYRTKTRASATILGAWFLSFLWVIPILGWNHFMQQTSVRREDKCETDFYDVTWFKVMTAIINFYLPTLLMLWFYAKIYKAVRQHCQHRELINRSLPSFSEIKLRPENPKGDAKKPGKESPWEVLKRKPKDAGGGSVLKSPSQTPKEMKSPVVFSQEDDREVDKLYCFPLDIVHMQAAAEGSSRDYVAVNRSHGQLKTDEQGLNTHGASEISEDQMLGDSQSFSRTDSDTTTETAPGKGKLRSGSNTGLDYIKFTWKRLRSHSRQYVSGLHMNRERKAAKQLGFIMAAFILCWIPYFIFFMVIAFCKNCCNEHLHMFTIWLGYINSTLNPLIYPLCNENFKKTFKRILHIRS

As for `Cn1c(N2CCCN(CCCN3c4ccccc4Sc4ccc(C(C)(C)C(=O)O)cc43)CC2)cc(=O)n(C)c1=O`, the fraction unbound in [1] is 0.045. In addition, the Papp A→B (in general, the apparent permeability from the apical to the basolateral side of a cell layer) at 2 h in series [2] was found to be 9.9 ×10⁻⁶ cm/s. Also, the IC50 (as a rule, the concentration needed to halve the response being measured) in [3] amounted to 0.123 µM.
For `CN(CCCN1CCC(CN2c3ccccc3Sc3ccc(C(=O)O)cc32)CC1)c1cc(=O)n(C)c(=O)n1C`, in series [2], the Papp A→B at 2 h turned out to be 0.6 ×10⁻⁶ cm/s. The IC50 in series [3] came to 0.053 µM.
As to `Cn1c(C2=CCN(CCCN3c4ccccc4Sc4ccc(CC(=O)O)cc43)CC2)cc(=O)n(C)c1=O`, the values for the inhibition in vivo at 10 mg/kg in [4] and in series [7] were 12% and 86%, respectively. Besides, the inhibition in vivo (usually the relative decrease from the control value, in per cent) at 3 mg/kg in series [5] amounted to 82%. Besides, the Papp A→B at 2 h in series [2] was determined as 4.7 ×10⁻⁶ cm/s. Moreover, the bioavailability – broadly, the share of a dose that reaches the circulation, judged against a reference dose that is usually intravenous – in [6] amounted to 30%. In addition, the IC50 in [3] amounted to 0.041 µM.
Regarding `Cn1c(N2CCCN(CCCN3c4ccccc4Sc4cccc(C(=O)O)c43)CC2)cc(=O)n(C)c1=O`, the Papp A→B at 2 h in series [2] is 0.5 ×10⁻⁶ cm/s. Besides, the IC50 in series [3] is more than 0.5 µM.
Turning to `CC(C)(C(=O)O)c1ccc(C(O)CCCN2CCC(C(O)(c3ccccc3)c3ccccc3)CC2)cc1` (centres undefined) [FEXOFENADINE], the inhibition in vivo at 10 mg/kg came out at 6% in [4] and 61% in [7].
`Cn1c(NCCCN2CCC(Oc3ccc(Cl)cc3C(=O)O)CC2)cc(=O)n(C)c1=O`: the IC50 in series [8] is more than 1 µM.
For the compound `Cn1c(N2CCCN(CCCN3c4ccccc4Sc4c(C(=O)O)cccc43)CC2)cc(=O)n(C)c1=O`, the Papp A→B at 2 h in [2] stood at 0.5 ×10⁻⁶ cm/s. Further, the IC50 in series [3] was more than 0.5 µM.
Consider `Cn1c(N2CCN(CCCN3c4ccccc4Sc4ccc(CC(=O)O)cc43)CC2)cc(=O)n(C)c1=O`, for which the fraction unbound in [1] is 0.022. Besides, the inhibition in vivo at 10 mg/kg was found to be 64% in series [4] and 73% in [7]. Further, in series [5], the inhibition in vivo at 3 mg/kg came to 61%. In addition, the Papp A→B at 2 h in [2] came to 12.3 ×10⁻⁶ cm/s. The compound further displayed a bioavailability in series [6] of 27%. Further, the inhibition entry in series [9] and in series [10] was “Dose-dependent effect” throughout. Moreover, in [3], the IC50 came to 0.04 µM.
Turning to `Cn1c(N2CCN(CCCCN3c4ccccc4Sc4ccc(C(=O)O)cc43)CC2)cc(=O)n(C)c1=O`, in series [1], the fraction unbound is 0.001. Further, the inhibition in vivo at 10 mg/kg in series [11] worked out at 43%. Also, the Papp A→B at 2 h in [2] stood at 20.3 ×10⁻⁶ cm/s. Also, in series [6], the bioavailability is 16%. The IC50 in series [3] was found to be 0.035 µM.
For `Cn1c(NCCCN2CCC(CN3c4ccccc4Sc4ccc(C(=O)O)cc43)CC2)cc(=O)n(C)c1=O`, the Papp A→B at 2 h in [2] worked out at 0.4 ×10⁻⁶ cm/s. Moreover, the IC50 in series [3] was determined as 0.046 µM.
`Cn1c(N2CCN(CCCN3c4ccccc4Sc4ccc(C(=O)O)cc43)CC2)cc(=O)n(C)c1=O`: in series [1], the fraction unbound is 0.006. For the same compound, the inhibition in vivo at 10 mg/kg was 65% in series [4], 39% in series [11] and 47% in [7]. In addition, the Papp A→B at 2 h in [2] worked out at 9.9 ×10⁻⁶ cm/s. Besides, the bioavailability in [6] was found to be 17%. Besides, the IC50 in [3] worked out at 0.037 µM.
In the case of `Cn1c(N2CCCN(CCCN3c4ccccc4Sc4ccc(CCC(=O)O)cc43)CC2)cc(=O)n(C)c1=O`, the fraction unbound in series [1] was 0.012. Besides, the inhibition in vivo at 10 mg/kg was 49% in series [4] and 79% in series [7]. The inhibition in vivo at 3 mg/kg in series [5] stood at 51%. The Papp A→B at 2 h in series [2] came out at 7.7 ×10⁻⁶ cm/s. Further, the bioavailability in [6] amounted to 7%. In addition, the IC50 in [3] is 0.069 µM.
For `Cn1c(N2CCN(CCN3c4ccccc4Sc4ccc(C(=O)O)cc43)CC2)cc(=O)n(C)c1=O`, the Papp A→B at 2 h in [2] is 4.9 ×10⁻⁶ cm/s. Besides, the IC50 in series [3] turned out to be 0.124 µM.
`C[C@]12C=CC(=O)C=C1CC[C@@H]1[C@@H]2[C@@H](O)C[C@@]2(C)[C@H]1CC[C@]2(O)C(=O)CO` [PREDNISOLONE]: the results for the inhibition in vivo at 10 mg/kg in [4] and in series [7] were 81% and 22%, respectively.
With `Cn1c(N2CCN(CCCN3c4ccccc4Sc4ccc(CCC(=O)O)cc43)CC2)cc(=O)n(C)c1=O`, in [1], the fraction unbound is 0.001. In addition, in [5], the inhibition in vivo at 3 mg/kg is 51%. In [2], the Papp A→B at 2 h stood at 5.1 ×10⁻⁶ cm/s. This compound had a bioavailability in [6] of 51%. Also, in series [3], the IC50 amounted to 0.105 µM.
As for `Cn1c(N2CCCN(CCCN3c4ccccc4Sc4ccc(C(=O)O)cc43)CC2)cc(=O)n(C)c1=O`, in [1], the fraction unbound is 0.012. In addition, the inhibition in vivo at 10 mg/kg in series [4] amounted to 53%; in [7], 50%. Besides, the inhibition in vivo at 3 mg/kg in [5] was 14%. Further, in series [2], the Papp A→B at 2 h was determined as 4.7 ×10⁻⁶ cm/s. In addition, the bioavailability in [6] came to 7%. Moreover, in [3], the IC50 is 0.023 µM.
With `Cn1c(NCCCN2CCC(Oc3ccc(Cl)c(Cl)c3)CC2)cc(=O)n(C)c1=O`, the fraction unbound in [1] is 0.166. Besides, the inhibition in vivo at 30 mg/kg in series [12] stood at 61%; in series [13], 72%. Also, the inhibition in vivo at 10 mg/kg in series [11] amounted to 69%. In addition, the apparent permeability from apical to basolateral (Papp A→B) at 2 h in [2] turned out to be 4.2 ×10⁻⁶ cm/s. Also, the bioavailability in [6] worked out at 25%. Further, the IC50 in series [3] was found to be 0.028 µM; in series [8], 0.058 µM.
On to `Cn1c(N2CCCN(CCCN3c4ccccc4Sc4ccc(/C=C\C(=O)O)cc43)CC2)cc(=O)n(C)c1=O`, for which the Papp A→B at 2 h in [2] worked out at 7.1 ×10⁻⁶ cm/s. For the same compound, the IC50 in series [3] amounted to 0.323 µM.
For the compound `CCC(C(=O)O)c1ccc2c(c1)N(CCCN1CCCN(c3cc(=O)n(C)c(=O)n3C)CC1)c1ccccc1S2` (centres undefined), the inhibition in vivo at 3 mg/kg in [5] was 51%. For the same compound, the Papp A→B at 2 h in [2] was found to be 22.3 ×10⁻⁶ cm/s. In addition, the bioavailability in series [6] was found to be 14%. Further, the IC50 in series [3] came to 0.041 µM.
As to `CC(C(=O)O)c1ccc2c(c1)N(CCCN1CCCN(c3cc(=O)n(C)c(=O)n3C)CC1)c1ccccc1S2` (centres undefined), in [1], the fraction unbound is 0.022. Moreover, in [5], the inhibition in vivo at 3 mg/kg came out at 79%. Moreover, the Papp A→B at 2 h in series [2] came to 6.9 ×10⁻⁶ cm/s. This compound registered a bioavailability in series [6] of 10%. Also, the IC50 in series [3] worked out at 0.072 µM.
As for `CN1CCC(=C2c3ccccc3CC(=O)c3sccc32)CC1.O=C(O)/C=C/C(=O)O` [KETOTIFEN FUMARATE], the inhibition in vivo at 30 mg/kg in series [12] was -4%; in series [13] it was 106%. Besides, the results for the inhibition in vivo at 10 mg/kg in series [4] and in series [7] were 3% and 119%, respectively. Also, the inhibition in vivo at 3 mg/kg in series [5] is 98%. The Papp A→B at 2 h in series [2] is 11.1 ×10⁻⁶ cm/s.
Consider `Cn1c(N2CCCN(CCCN3c4ccccc4Sc4ccc(CC(=O)O)cc43)CC2)cc(=O)n(C)c1=O`, for which the fraction unbound in series [1] was 0.051. Moreover, the values for the inhibition in vivo at 10 mg/kg in [4] and in [7] were 12% and 16%, respectively. The inhibition in vivo at 3 mg/kg in series [5] came to 53%. The Papp A→B at 2 h in series [2] is 5.5 ×10⁻⁶ cm/s. In series [6], this compound registered a bioavailability of 19%. The IC50 in [3] stood at 0.023 µM.
On to `Cn1c(N2CCCN(CCCN3c4ccccc4Sc4ccc(OCC(=O)O)cc43)CC2)cc(=O)n(C)c1=O`, for which, in [1], the fraction unbound is 0.047. Also, the apparent permeability from apical to basolateral (Papp A→B) at 2 h in series [2] was 0.5 ×10⁻⁶ cm/s. Also, the IC50 in series [3] was determined as 0.088 µM.
